Results on 19 molecules are retold here after ChEMBL document CHEMBL3751676, “Combating P-glycoprotein-mediated multidrug resistance with 10-O-phenyl dihydroartemisinin ethers in MCF-7 cells” (Eur J Med Chem, 2016).

One data set relates to MCF7. The data set can be described thus: Antiproliferative activity against human MCF7 cells after 96 hrs by MTT assay. In kind it is functional. The conditions noted are these: MCF7, 96 h. The method in brief: (§1)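 MTT: cells seeded at 1.5-4.0 × 10^4 cells/mL and incubated overnight at 37 C, then exposed to 5-9 concentrations (DMSO stocks diluted in growth medium; final DMSO ≤0.5%) for 96 h. MTT added at 0.5 mg/mL for a further 4 h at 37 C and the formazan dissolved. Inhibition calculated relative to control; GI50 estimated by curve fitting; 3-5 repeats, mean ± SD.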
On the technique in general: Tetrazolium dyes change colour on reduction, which living cells bring about.

Data set [1] in a line: Antiproliferative activity against human MCF7/ADR cells after 96 hrs by MTT assay. Format: functional. The conditions noted are these: NCI/ADR-RES. An outline of the steps: as §1
For the next data set, the system named is NCI/ADR-RES. The data set can be described thus: Selectivity index, ratio of GI50 for human MCF7 cells to GI50 for human MCF7/ADR cells. In kind it is functional.
The target of data set [2] is T1, MDR1 (ABCB1) (Homo sapiens, UniProt P08183). The data set can be described thus: Activity at MDR1 (unknown origin) expressed in MDCK cells assessed as permeability across apical to basolateral after 90 mins by LC-MS/MS analysis. Format: ADME, cell-based.
The target in data set [3] is T1, MDR1 (ABCB1). Put plainly: Activity at MDR1 (unknown origin) expressed in MDCK cells assessed as permeability across basolateral to apical after 90 mins by LC-MS/MS analysis. In kind it is ADME, cell-based.
Data set [4] in a line: Permeability across apical to basolateral side in MDCK cells after 90 mins by LC-MS/MS analysis. Format: ADME, cell-based, Canis lupus familiaris. Conditions: dog. An outline of the steps:
(§2)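 Wild-type MDCK cells on Transwell filters. Transport was run in HBSS pH 7.4 at 37 °C in A-B and B-A directions, and plates were separated after 90 min incubation. Efflux ratio is Papp(B-A)/Papp(A-B). Papp is reported as "<" when receiver concentrations were below the quantitation limit.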

Data set [5] can be described thus: Permeability across basolateral to apical side in MDCK cells after 90 mins by LC-MS/MS analysis. Format: ADME, cell-based, Canis lupus familiaris. The conditions noted are these: dog. The method in brief: as §2
The target of data set [6] is T1, MDR1 (ABCB1). Put plainly: Activity at MDR1 (unknown origin) expressed in MDCK cells assessed as efflux ratio of permeability across basolateral to apical side over apical to basolateral side. In kind it is ADME, cell-based.
A short description of data set [7]: Efflux ratio of permeability across basolateral to apical side over apical to basolateral side in MDCK cells. The conditions noted are these: dog. In kind it is ADME, cell-based, Canis lupus familiaris. The method in brief: as §2

T1 sequence (P08183 whole entry): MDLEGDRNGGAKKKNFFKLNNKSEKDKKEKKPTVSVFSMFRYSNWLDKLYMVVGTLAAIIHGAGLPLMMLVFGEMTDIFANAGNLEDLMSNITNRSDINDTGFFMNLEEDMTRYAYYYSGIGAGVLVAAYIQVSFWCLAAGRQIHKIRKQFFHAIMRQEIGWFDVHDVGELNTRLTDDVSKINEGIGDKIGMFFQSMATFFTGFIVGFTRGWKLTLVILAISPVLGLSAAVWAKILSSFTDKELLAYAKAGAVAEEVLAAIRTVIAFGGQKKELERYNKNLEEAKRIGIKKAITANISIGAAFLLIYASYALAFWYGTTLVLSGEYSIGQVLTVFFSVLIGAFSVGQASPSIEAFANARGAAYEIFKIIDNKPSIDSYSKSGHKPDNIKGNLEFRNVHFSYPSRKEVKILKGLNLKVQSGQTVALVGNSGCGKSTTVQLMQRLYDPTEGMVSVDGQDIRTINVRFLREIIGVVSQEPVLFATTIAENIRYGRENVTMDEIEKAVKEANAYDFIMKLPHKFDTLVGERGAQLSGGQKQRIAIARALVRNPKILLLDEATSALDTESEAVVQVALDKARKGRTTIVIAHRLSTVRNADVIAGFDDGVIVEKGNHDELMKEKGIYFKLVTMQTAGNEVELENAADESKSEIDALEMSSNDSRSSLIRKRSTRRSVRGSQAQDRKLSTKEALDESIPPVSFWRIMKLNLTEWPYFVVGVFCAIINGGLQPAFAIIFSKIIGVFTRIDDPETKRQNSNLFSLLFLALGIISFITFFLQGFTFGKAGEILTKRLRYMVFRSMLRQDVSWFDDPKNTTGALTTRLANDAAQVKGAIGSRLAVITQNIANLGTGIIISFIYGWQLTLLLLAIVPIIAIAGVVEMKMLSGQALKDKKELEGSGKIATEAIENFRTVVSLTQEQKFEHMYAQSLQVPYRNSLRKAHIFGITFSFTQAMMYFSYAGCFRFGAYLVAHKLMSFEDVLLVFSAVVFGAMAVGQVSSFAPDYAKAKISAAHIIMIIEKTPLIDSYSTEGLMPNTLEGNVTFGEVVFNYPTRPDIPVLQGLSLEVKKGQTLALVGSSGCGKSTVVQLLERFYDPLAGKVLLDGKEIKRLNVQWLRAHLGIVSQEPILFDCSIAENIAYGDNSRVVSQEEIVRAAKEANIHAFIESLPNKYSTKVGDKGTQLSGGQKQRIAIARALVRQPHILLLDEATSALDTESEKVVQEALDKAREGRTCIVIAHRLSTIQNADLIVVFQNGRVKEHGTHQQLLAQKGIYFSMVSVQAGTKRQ

Broadly, the GI50 is the concentration at which growth is held to half of that of the control. With `C[C@H]1[C@@H](Oc2ccc(C(=O)N3CCN(c4ccccc4)CC3)cc2)O[C@@H]2O[C@@]3(C)CC[C@H]4[C@H](C)CC[C@@H]1[C@@]24OO3`, the GI50 was found to be 0.1 µM in the data set on MCF7 and 0.075 µM in [1]. In addition, the RatioGI50 in the data set with NCI/ADR-RES was 1.33.

Turning to `C[C@H]1[C@@H](Oc2ccc(/C=C/C(=O)N3CCN(c4ccccc4)CC3)cc2)O[C@@H]2O[C@@]3(C)CC[C@H]4[C@H](C)CC[C@@H]1[C@@]24OO3`, the GI50 was 0.11 µM in the data set on MCF7 and 0.051 µM in data set [1]. The RatioGI50 with NCI/ADR-RES is on record as 2.16.

As for `C[C@H]1[C@@H](Oc2ccc(CC(=O)N3CCN(c4ccccn4)CC3)cc2)O[C@@H]2O[C@@]3(C)CC[C@H]4[C@H](C)CC[C@@H]1[C@@]24OO3`, the GI50 with MCF7 is 0.96 µM; in data set [1], 0.08 µM. In addition, the RatioGI50 in the data set with NCI/ADR-RES was 12.

Regarding `C[C@H]1[C@@H](Oc2ccc(CC(=O)N3CCN(c4cccc(C(F)(F)F)c4)CC3)cc2)O[C@@H]2O[C@@]3(C)CC[C@H]4[C@H](C)CC[C@@H]1[C@@]24OO3`, the GI50 in the data set on MCF7 is 0.26 µM; in [1], 0.041 µM. Further, the RatioGI50 with NCI/ADR-RES stood at 6.34.

`COc1ccccc1N1CCN(C(=O)Cc2ccc(O[C@H]3O[C@@H]4O[C@@]5(C)CC[C@H]6[C@H](C)CC[C@@H]([C@H]3C)[C@@]46OO5)cc2)CC1`: the 50% growth inhibitory concentration (GI50) with MCF7 was determined as 0.47 µM; in [1], 0.043 µM. The RatioGI50 in the data set with NCI/ADR-RES is 10.93.

One may read the Papp A→B as the apparent permeability from the apical to the basolateral side of a cell layer. For orientation: Papp B→A means the apparent permeability from the basolateral to the apical side of a cell layer. What is called efflux ratio is the permeability from basolateral to apical divided by that in the opposite direction, in the common usage. As to `C=C[C@H]1C[N@@]2CC[C@H]1C[C@@H]2[C@@H](O)c1ccnc2ccc(OC)cc12` [QUINIDINE], the Papp A→B at 1.5 h was 4.37 ×10⁻⁶ cm/s on MDR1 (ABCB1) [2] and 9.98 ×10⁻⁶ cm/s in [4]. The Papp B→A at 1.5 h on MDR1 (ABCB1) [3] was 34.1 ×10⁻⁶ cm/s; in [5], 23.4 ×10⁻⁶ cm/s. The efflux ratio at MDR1 (ABCB1) [6] came out at 7.81; in [7], 2.34.

`COc1cccc2c1C(=O)c1c(O)c3c(c(O)c1C2=O)C[C@@](O)(C(=O)CO)C[C@@H]3O[C@H]1C[C@H](N)[C@H](O)[C@H](C)O1.Cl` [DOXORUBICIN HYDROCHLORIDE]: the figures for the GI50 (with MCF7; in data set [1]) were 0.054 µM and 0.52 µM, respectively. Besides, the RatioGI50 with NCI/ADR-RES was found to be 0.1.

`COCCc1ccc(OCC(O)CNC(C)C)cc1` (stereo not drawn) [METOPROLOL]: the apparent permeability from apical to basolateral (Papp A→B) at 1.5 h amounted to 22.2 ×10⁻⁶ cm/s at MDR1 (ABCB1) [2] and 24.3 ×10⁻⁶ cm/s in [4]. Also, the basolateral-to-apical permeability (Papp B→A) at 1.5 h at MDR1 (ABCB1) [3] amounted to 23.7 ×10⁻⁶ cm/s; in data set [5], 18.5 ×10⁻⁶ cm/s. Further, the efflux ratio on MDR1 (ABCB1) [6] amounted to 1.07; in [7], 0.76.

As to `C[C@H]1[C@@H](Oc2ccc(/C=C/C(=O)N3CCN(c4ccc(F)cc4)CC3)cc2)O[C@@H]2O[C@@]3(C)CC[C@H]4[C@H](C)CC[C@@H]1[C@@]24OO3`, the values for the GI50 (with MCF7; in [1]) were 0.27 µM and 0.038 µM, respectively. Besides, the RatioGI50 in the data set on NCI/ADR-RES turned out to be 8.57.

As to `C[C@H]1[C@@H](Oc2ccc(CN3CCN(c4ccc(F)cc4)CC3)cc2)O[C@@H]2O[C@@]3(C)CC[C@H]4[C@H](C)CC[C@@H]1[C@@]24OO3`, the GI50 is 0.53 µM in the data set on MCF7 and 0.025 µM in data set [1]. In addition, the RatioGI50 in the data set with NCI/ADR-RES amounted to 21.2. Also, the Papp A→B at 1.5 h on MDR1 (ABCB1) [2] was less than 1.34 ×10⁻⁶ cm/s; in [4], less than 1.33 ×10⁻⁶ cm/s. For the same molecule, the Papp B→A at 1.5 h was less than 0.85 ×10⁻⁶ cm/s on MDR1 (ABCB1) [3] and less than 0.83 ×10⁻⁶ cm/s in data set [5].

Take `C[C@H]1[C@@H](O)O[C@@H]2O[C@@]3(C)CC[C@H]4[C@H](C)CC[C@@H]1[C@@]24OO3` [ARTENIMOL]: the GI50 was determined as 33.2 µM in the data set with MCF7 and 3.32 µM in data set [1]. In addition, the RatioGI50 with NCI/ADR-RES came to 10. Moreover, the Papp A→B at 1.5 h on MDR1 (ABCB1) [2] worked out at 28 ×10⁻⁶ cm/s; in data set [4] it was 31.4 ×10⁻⁶ cm/s. The figures for the Papp B→A at 1.5 h (at MDR1 (ABCB1) [3]; in [5]) were 24.9 ×10⁻⁶ cm/s and 25.1 ×10⁻⁶ cm/s, respectively. The efflux ratio on MDR1 (ABCB1) [6] was determined as 0.89; in data set [7] it was 0.8.

Regarding `C[C@H]1[C@@H](Oc2ccc(CC(=O)N3CCN(c4ccccc4)CC3)cc2)O[C@@H]2O[C@@]3(C)CC[C@H]4[C@H](C)CC[C@@H]1[C@@]24OO3`, the GI50 with MCF7 was determined as 0.43 µM; in [1] it was 0.09 µM. Also, the RatioGI50 with NCI/ADR-RES is reported as 4.78.

Consider `C[C@H]1[C@@H](Oc2ccc(CC(=O)N3CCN(c4ccc(F)cc4)CC3)cc2)O[C@@H]2O[C@@]3(C)CC[C@H]4[C@H](C)CC[C@@H]1[C@@]24OO3`, for which the GI50 with MCF7 was found to be 0.29 µM; in data set [1], 0.044 µM. Further, the RatioGI50 in the data set on NCI/ADR-RES is listed as 7.11.

Turning to `COc1ccccc1N1CCN(C(=O)/C=C/c2ccc(O[C@H]3O[C@@H]4O[C@@]5(C)CC[C@H]6[C@H](C)CC[C@@H]([C@H]3C)[C@@]46OO5)cc2)CC1`, the GI50 in the data set with MCF7 worked out at 0.14 µM; in data set [1], 0.031 µM. Also, the RatioGI50 in the data set on NCI/ADR-RES is reported as 4.52.

As to `C[C@H]1[C@@H](Oc2ccc(CN3CCN(c4ccccn4)CC3)cc2)O[C@@H]2O[C@@]3(C)CC[C@H]4[C@H](C)CC[C@@H]1[C@@]24OO3`, the 50% growth inhibitory concentration (GI50) is 0.17 µM in the data set with MCF7 and 0.055 µM in data set [1]. Moreover, in the data set with NCI/ADR-RES, the RatioGI50 worked out at 3.09.

For the molecule `C[C@H]1[C@@H](Oc2ccc(CN3CCN(c4ccccc4)CC3)cc2)O[C@@H]2O[C@@]3(C)CC[C@H]4[C@H](C)CC[C@@H]1[C@@]24OO3`, the figures for the GI50 (in the data set on MCF7; in data set [1]) were 0.24 µM and 0.021 µM, respectively. In addition, the RatioGI50 with NCI/ADR-RES turned out to be 11.43.

Consider `C[C@H]1[C@@H](Oc2ccc(CN3CCN(c4cccc(C(F)(F)F)c4)CC3)cc2)O[C@@H]2O[C@@]3(C)CC[C@H]4[C@H](C)CC[C@@H]1[C@@]24OO3`, for which the GI50 in the data set on MCF7 was 0.22 µM; in [1], 0.033 µM. In addition, the RatioGI50 in the data set on NCI/ADR-RES is 6.67.

Regarding `C[C@H]1[C@@H](Oc2ccc(/C=C/C(=O)N3CCN(c4ccccn4)CC3)cc2)O[C@@H]2O[C@@]3(C)CC[C@H]4[C@H](C)CC[C@@H]1[C@@]24OO3`, the GI50 is 0.29 µM in the data set with MCF7 and 0.11 µM in [1]. Besides, the RatioGI50 with NCI/ADR-RES was 2.64.

Consider `COc1ccccc1N1CCN(Cc2ccc(O[C@H]3O[C@@H]4O[C@@]5(C)CC[C@H]6[C@H](C)CC[C@@H]([C@H]3C)[C@@]46OO5)cc2)CC1`, for which the GI50 in the data set with MCF7 was 0.58 µM; in data set [1], 0.15 µM. The RatioGI50 with NCI/ADR-RES is reported as 3.87.
